According to ChEMBL document CHEMBL1141374 (J Med Chem, 2007):
Blank lines part the entries; values can stand above or below the compound they belong to.

Assays:
[1] = system: SK-MEL-28; assay: Growth inhibition in SK-MEL-28 cells; type: functional; settings: Homo sapiens
[2] = system: BT-549; assay: Growth inhibition in BT549 cells; type: functional; settings: Homo sapiens
[3] = system: MDA-MB-435; assay: Growth inhibition in MDA-MB-435 cells; type: functional; settings: Homo sapiens
[4] = system: MCF7; assay: Growth inhibition in MCF7 cells; type: functional; settings: Homo sapiens
[5] = system: RXF 393; assay: Growth inhibition in RXF393 cells; type: functional; settings: Homo sapiens
[6] = system: EKVX; assay: Growth inhibition in EKVX cells; type: functional; settings: Homo sapiens
[7] = system: OVCAR-8; assay: Growth inhibition in OVCAR8 cells; type: functional; settings: Homo sapiens
[8] = system: TK-10; assay: Growth inhibition in TK10 cells; type: functional; settings: Homo sapiens
[9] = system: A498; assay: Growth inhibition in A498 cells; type: functional; settings: Homo sapiens
[10] = system: NCI-H226; assay: Growth inhibition in NCI-H226 cells; type: functional; settings: Homo sapiens
[11] = system: SK-MEL-5; assay: Growth inhibition in SK-MEL-5 cells; type: functional; settings: Homo sapiens
[12] = system: NCI-H460; assay: Growth inhibition in NCI-H460 cells; type: functional; settings: Homo sapiens
[13] = system: SW-620; assay: Growth inhibition in SW620 cells; type: functional; settings: Homo sapiens
[14] = Growth inhibition in HCC116 cells; type: functional; settings: Homo sapiens
[15] = system: T47D; assay: Growth inhibition in T47D cells; type: functional; settings: Homo sapiens
[16] = system: K562; assay: Growth inhibition in K562 cells; type: functional; settings: Homo sapiens
[17] = system: 786-0; assay: Growth inhibition in 786-0 cells; type: functional; settings: Homo sapiens
[18] = system: UO-31; assay: Growth inhibition in UO31 cells; type: functional; settings: Homo sapiens
[19] = system: DU-145; assay: Growth inhibition in DU145 cells; type: functional; settings: Homo sapiens
[20] = system: SK-MEL-2; assay: Growth inhibition in SK-MEL-2 cells; type: functional; settings: Homo sapiens
[21] = system: SF-295; assay: Growth inhibition in SF295 cells; type: functional; settings: Homo sapiens
[22] = system: HCT-116; assay: Cytotoxicity against HCT116 cell line; type: cell-based; settings: Homo sapiens
In short: (§1)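 Log-phase cells were diluted to 20 000–30 000 cells/mL, seeded, and left to attach overnight. They were then exposed to compounds at 10^–5–10^–12 M for 72 h at 37 °C in 5% CO2. Viable cells were measured by MTT, with absorbance read at 595 nm. Each compound ran in triplicate in at least three independent assays. IC50 came from nonlinear regression, and average values were reported.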

[23] = system: HOP-62; assay: Growth inhibition in HOP62 cells; type: functional; settings: Homo sapiens
[24] = system: KM12; assay: Growth inhibition in KM12 cells; type: functional; settings: Homo sapiens
[25] = system: CCRF-CEM; assay: Growth inhibition in CCRF-CEM cells; type: functional; settings: Homo sapiens
[26] = system: HeLa; assay: Cytotoxicity against HeLa cell line; type: cell-based; settings: Homo sapiens; in short: as §1
[27] = system: OVCAR-5; assay: Growth inhibition in OVCAR5 cells; type: functional; settings: Homo sapiens
[28] = Cytotoxicity against KB-3-1 cell line; type: cell-based; settings: Homo sapiens; in short: as §1
[29] = system: OVCAR-4; assay: Growth inhibition in OVCAR4 cells; type: functional; settings: Homo sapiens
[30] = target: Tubulin; assay: Inhibition of tubulin polymerization; type: protein-complex assay, Homo sapiens
In short: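 Kit-based assay run per the manufacturer's instructions. Tubulin (>99% pure, 3 mg/mL) in G-PEM buffer, in a prewarmed plate with compound at 0.03–30 μM. OD340 nm read every 60 s at 37 °C for 1 h.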

[31] = system: SN12C; assay: Growth inhibition in SN12C cells; type: functional; settings: Homo sapiens
[32] = system: SF-539; assay: Growth inhibition in SF539 cells; type: functional; settings: Homo sapiens
[33] = system: SK-OV-3; assay: Growth inhibition in SKOV3 cells; type: functional; settings: Homo sapiens
[34] = system: COLO 205; assay: Growth inhibition in COLO205 cells; type: functional; settings: Homo sapiens
[35] = system: M14; assay: Growth inhibition in M14 cells; type: functional; settings: Homo sapiens
[36] = system: SNB-75; assay: Growth inhibition in SNB75 cells; type: functional; settings: Homo sapiens
[37] = system: NCI-H522; assay: Growth inhibition in NCI-H522 cells; type: functional; settings: Homo sapiens
[38] = Growth inhibition in HS 578T cells; type: functional; settings: Homo sapiens
[39] = system: NCI-H322M; assay: Growth inhibition in NCI-H322M cells; type: functional; settings: Homo sapiens
[40] = system: UACC-257; assay: Growth inhibition in UACC257 cells; type: functional; settings: Homo sapiens
[41] = system: HL-60; assay: Growth inhibition in HL60 cells; type: functional; settings: Homo sapiens
[42] = system: A549; assay: Growth inhibition in A549 cells; type: functional; settings: Homo sapiens
[43] = system: ZR-75-1; assay: Cytotoxicity against ZR-75-1 cell line; type: cell-based; settings: Homo sapiens; in short: as §1
[44] = system: UACC-62; assay: Growth inhibition in UACC62 cells; type: functional; settings: Homo sapiens
[45] = system: HCC 2998; assay: Growth inhibition in HCC2998 cells; type: functional; settings: Homo sapiens
[46] = Growth inhibition in MDA-MB-231/ATCC cells; type: functional; settings: Homo sapiens
[47] = system: ACHN; assay: Growth inhibition in ACHN cells; type: functional; settings: Homo sapiens
[48] = Cytotoxicity against P-glycoprotein-overexpressing KB-V1 cell line; type: cell-based; settings: Homo sapiens; in short: as §1
[49] = system: NCI-H23; assay: Growth inhibition in NCI-H23 cells; type: functional; settings: Homo sapiens
[50] = system: SNB-19; assay: Growth inhibition in SNB19 cells; type: functional; settings: Homo sapiens
[51] = system: OVCAR-3; assay: Growth inhibition in OVCAR-3 cells; type: functional; settings: Homo sapiens
[52] = system: NCI/ADR-RES; assay: Growth inhibition in NCI/ADR-RES cells; type: functional; settings: Homo sapiens
[53] = system: HOP-92; assay: Growth inhibition in HOP92 cells; type: functional; settings: Homo sapiens
[54] = system: LOX IMVI; assay: Growth inhibition in LOX IMVI cells; type: functional; settings: Homo sapiens
[55] = system: HT-29; assay: Growth inhibition in HT29 cells; type: functional; settings: Homo sapiens
[56] = system: PC-3; assay: Growth inhibition in PC3 cells; type: functional; settings: Homo sapiens
[57] = Growth inhibition in HCC15 cells; type: functional; settings: Homo sapiens
[58] = system: SF-268; assay: Growth inhibition in SF268 cells; type: functional; settings: Homo sapiens
[59] = system: IGROV-1; assay: Growth inhibition in IGROV1 cells; type: functional; settings: Homo sapiens
[60] = system: CAKI-1; assay: Growth inhibition in CAK1-1 cells; type: functional; settings: Homo sapiens
[61] = system: U-251; assay: Growth inhibition in U251cells; type: functional; settings: Homo sapiens

GI50 [1]: < 0.01 µM
GI50 [2]: 0.0372 µM
GI50 [3]: < 0.01 µM
GI50 [4]: 0.0437 µM
GI50 [7]: 0.0427 µM
GI50 [10]: 85.1 µM
GI50 [11]: 0.0141 µM
GI50 [12]: 0.0331 µM
GI50 [13]: 0.0339 µM
GI50 [15]: 0.0447 µM
GI50 [16]: 0.0148 µM
GI50 [17]: 0.0324 µM
GI50 [19]: < 0.01 µM
GI50 [20]: 0.166 µM
GI50 [25]: 0.0324 µM
GI50 [27]: 0.0479 µM
GI50 [29]: 1.05 µM
IC50 [30]: 3 µM
GI50 [33]: 0.0316 µM
GI50 [34]: 0.0288 µM
GI50 [37]: < 0.01 µM
GI50 [39]: < 0.01 µM
GI50 [41]: 0.0417 µM
GI50 [42]: 0.0372 µM
GI50 [45]: 0.024 µM
GI50 [47]: 0.0347 µM
GI50 [49]: 0.0457 µM
GI50 [51]: < 0.01 µM
GI50 [55]: 0.0229 µM
GI50 [56]: 0.0195 µM
GI50 [61]: 0.0331 µM
Compound: COc1cc(-c2nncn2-c2ccc3c(ccn3C)c2)cc(OC)c1OC
GI50 [5]: < 0.01 µM
GI50 [6]: < 0.01 µM
GI50 [8]: < 0.01 µM
GI50 [9]: 0.0158 µM
GI50 [14]: 0.0309 µM
GI50 [18]: 0.0324 µM
GI50 [21]: < 0.01 µM
IC50 [22]: 0.00739 µM
GI50 [23]: 0.0186 µM
GI50 [24]: < 0.01 µM
IC50 [26]: 0.00873 µM
IC50 [28]: 0.0099 µM
GI50 [31]: 0.0631 µM
GI50 [32]: < 0.01 µM
GI50 [35]: 0.0186 µM
GI50 [36]: 0.0129 µM
GI50 [38]: 0.0162 µM
GI50 [40]: 0.245 µM
IC50 [43]: 0.0238 µM
GI50 [44]: < 0.01 µM
GI50 [46]: 0.0309 µM
IC50 [48]: 0.0208 µM
GI50 [50]: 0.0447 µM
GI50 [52]: 0.0209 µM
GI50 [53]: 0.0832 µM
GI50 [54]: 0.0562 µM
GI50 [57]: 0.0355 µM
GI50 [58]: < 0.01 µM
GI50 [59]: 0.0355 µM
GI50 [60]: < 0.01 µM

GI50 [1]: 0.427 µM
GI50 [2]: 3.63 µM
GI50 [3]: 0.0246 µM
GI50 [4]: 0.617 µM
GI50 [7]: 0.977 µM
GI50 [10]: > 100 µM
GI50 [11]: 0.288 µM
GI50 [12]: 0.407 µM
GI50 [13]: 0.38 µM
GI50 [15]: 0.269 µM
GI50 [16]: 0.209 µM
GI50 [17]: 0.501 µM
GI50 [19]: 0.661 µM
GI50 [20]: 0.724 µM
GI50 [25]: 0.295 µM
GI50 [27]: 1.95 µM
GI50 [29]: 0.417 µM
IC50 [30]: 6 µM
GI50 [33]: 0.316 µM
GI50 [34]: 1.17 µM
GI50 [37]: 0.263 µM
GI50 [39]: 91.2 µM
GI50 [41]: 0.389 µM
GI50 [42]: 1 µM
GI50 [45]: 0.933 µM
GI50 [47]: 0.417 µM
GI50 [49]: 4.27 µM
GI50 [51]: 0.195 µM
GI50 [55]: 2.88 µM
GI50 [56]: 0.288 µM
GI50 [61]: 0.407 µM
Compound: COc1ccc(-n2cnnc2-c2cc(OC)c(OC)c(OC)c2)cc1O
GI50 [5]: 0.309 µM
GI50 [8]: 7.41 µM
GI50 [9]: 0.417 µM
GI50 [14]: 0.398 µM
GI50 [18]: 0.501 µM
GI50 [21]: 0.302 µM
IC50 [22]: 0.0889 µM
GI50 [23]: 0.49 µM
GI50 [24]: 0.141 µM
IC50 [26]: 0.025 µM
IC50 [28]: 0.0573 µM
GI50 [31]: 0.603 µM
GI50 [32]: 0.372 µM
GI50 [35]: 0.295 µM
GI50 [36]: 0.251 µM
GI50 [38]: 0.363 µM
GI50 [40]: > 100 µM
IC50 [43]: 0.141 µM
GI50 [44]: 0.407 µM
GI50 [46]: 0.977 µM
IC50 [48]: 0.544 µM
GI50 [50]: 0.407 µM
GI50 [52]: 1.55 µM
GI50 [53]: 0.617 µM
GI50 [54]: 0.55 µM
GI50 [57]: 0.631 µM
GI50 [58]: 0.257 µM
GI50 [59]: 0.447 µM
GI50 [60]: 0.708 µM
